Test results as given in ChEMBL document CHEMBL1155063 (Bioorg Med Chem, 2008).

Experiments:
[1] = system: UO-31; experiment: Cytotoxicity against human UO31 cells at 10 uM after 48 hrs by MTT assay; assay type: functional; conditions: UO-31, 48 h, values are per cent of control
Procedure, shortened: (§1)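 Single-dose screen in the NCI 60-cell-line panel, run according to the Developmental Therapeutics Program protocol (one-dose mean graph). The result is the growth percentage of treated cells relative to untreated control cells.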

[2] = system: LOX IMVI; experiment: Cytotoxicity against human LOXIMVI cells at 10 uM after 48 hrs by MTT assay; assay type: functional; conditions: values are per cent of control
Procedure, shortened: (§2)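 Single-dose screen on the NCI 60-cell-line panel, run to the Developmental Therapeutics Program protocol (one-dose mean graph). Each value is the growth percentage of treated cells against untreated control cells.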

[3] = system: M14; experiment: Cytotoxicity against human M14 cells at 10 uM after 48 hrs by MTT assay; assay type: functional; conditions: M14, 48 h, values are per cent of control; procedure, shortened: as §2
[4] = system: Malme-3M; experiment: Cytotoxicity against human MALME3M cells at 10 uM after 48 hrs by MTT assay; assay type: functional; conditions: values are per cent of control; procedure, shortened: as §2
[5] = system: SK-MEL-2; experiment: Cytotoxicity against human SK-MEL-2 cells at 10 uM after 48 hrs by MTT assay; assay type: functional; conditions: SK-MEL-2, 48 h, values are per cent of control; procedure, shortened: as §2
[6] = system: SK-MEL-5; experiment: Cytotoxicity against human SK-MEL-5 cells at 10 uM after 48 hrs by MTT assay; assay type: functional; conditions: SK-MEL-5, 48 h, values are per cent of control; procedure, shortened: as §2
[7] = system: DU-145; experiment: Cytotoxicity against human DU145 cells at 10 uM after 48 hrs by MTT assay; assay type: functional; conditions: DU-145, 48 h, values are per cent of control; procedure, shortened: as §2
[8] = system: SF-539; experiment: Cytotoxicity against human SF539 cells at 10 uM after 48 hrs by MTT assay; assay type: functional; conditions: SF-539, 48 h, values are per cent of control; procedure, shortened: as §2
[9] = system: SNB-75; experiment: Cytotoxicity against human SNB75 cells at 10 uM after 48 hrs by MTT assay; assay type: functional; conditions: SNB-75, 48 h, values are per cent of control; procedure, shortened: as §1
[10] = Cytotoxicity against human H1299 cells at 100 uM after 48 hrs by MTT assay realtive to control; assay type: functional; conditions: NCI-H1299, 48 h
Procedure, shortened: (§3)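 H1299 non-small-cell lung cells were kept in RPMI 1640 with 10% FBS and penicillin/streptomycin at 37 °C under 5% CO2. About 2 × 10^3 cells per well were pre-incubated for 24 h. Compound was added from freshly made DMSO solution diluted in complete medium and left for 48 h. MTT was then added for 4 h at 37 °C, followed by 20% SDS/50% DMF lysis buffer for 16 h at 37 °C, and absorbance read at 550 nm.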

[11] = Cytotoxicity against human H1299 cells at 10 uM after 48 hrs by MTT assay realtive to control; assay type: functional; conditions: NCI-H1299, 48 h; procedure, shortened: as §3
[12] = Cytotoxicity against human TERT immortalized BJ1 cells at 100 uM after 48 hrs by MTT assay relative to control; assay type: cell-based, BJ
Procedure, shortened: (§4)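 hTERT-immortalized BJ1 fibroblasts were grown in DMEM with 10% FCS, 1 mM pyruvate and 4 mM […]. Cells (about 2 × 10^3 per well) were seeded and held 24 h at 37 °C. Compounds were freshly dissolved in DMSO, diluted into medium and left on the cells 48 h. MTT was added for 4 h, then SDS/DMF lysis buffer for 16 h. Absorbance was read at 550 nm and expressed relative to untreated cells (100%).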

[13] = Cytotoxicity against human TERT immortalized BJ1 cells at 10 uM after 48 hrs by MTT assay relative to control; assay type: cell-based, BJ; procedure, shortened: as §4
[14] = Cytotoxicity against human CAK1-1 cells at 10 uM after 48 hrs by MTT assay; assay type: functional; conditions: CAK1-1, 48 h; procedure, shortened: as §2
[15] = system: EKVX; experiment: Cytotoxicity against human EKVX cells at 10 uM after 48 hrs by MTT assay; assay type: functional; procedure, shortened: as §2
[16] = system: HOP-92; experiment: Cytotoxicity against human HOP92 cells at 10 uM after 48 hrs by MTT assay; assay type: functional; conditions: HOP-92, 48 h; procedure, shortened: as §2
[17] = system: NCI-H226; experiment: Cytotoxicity against human NCI-H226 cells at 10 uM after 48 hrs by MTT assay; assay type: functional; conditions: NCI-H226, 48 h; procedure, shortened: as §2
[18] = system: KM12; experiment: Cytotoxicity against human KM12 cells at 10 uM after 48 hrs by MTT assay; assay type: functional; conditions: KM12, 48 h, values are per cent of control; procedure, shortened: as §2
[19] = system: BT-549; experiment: Cytotoxicity against human BT549 cells at 10 uM after 48 hrs by MTT assay; assay type: functional; conditions: BT-549, 48 h; procedure, shortened: as §2
[20] = system: MDA-MB-435; experiment: Cytotoxicity against human MDA-MB-435 cells at 10 uM after 48 hrs by MTT assay; assay type: functional; conditions: MDA-MB-435, 48 h; procedure, shortened: as §2
[21] = system: OVCAR-3; experiment: Cytotoxicity against human OVCAR-3 cells at 10 uM after 48 hrs by MTT assay; assay type: functional; conditions: OVCAR-3, 48 h; procedure, shortened: as §2
[22] = system: OVCAR-4; experiment: Cytotoxicity against human OVCAR4 cells at 10 uM after 48 hrs by MTT assay; assay type: functional; conditions: OVCAR-4, 48 h; procedure, shortened: as §2
[23] = system: OVCAR-5; experiment: Cytotoxicity against human OVCAR5 cells at 10 uM after 48 hrs by MTT assay; assay type: functional; conditions: OVCAR-5, 48 h; procedure, shortened: as §2
[24] = system: OVCAR-8; experiment: Cytotoxicity against human OVCAR8 cells at 10 uM after 48 hrs by MTT assay; assay type: functional; conditions: OVCAR-8, 48 h; procedure, shortened: as §2
[25] = system: HL-60; experiment: Cytotoxicity against human HL60 cells at 10 uM after 48 hrs by MTT assay; assay type: functional; conditions: HL-60, 48 h; procedure, shortened: as §2
[26] = system: 786-0; experiment: Cytotoxicity against human 786-0 cells at 10 uM after 48 hrs by MTT assay; assay type: functional; conditions: 786-0, 48 h; procedure, shortened: as §2
[27] = system: ACHN; experiment: Cytotoxicity against human ACHN cells at 10 uM after 48 hrs by MTT assay; assay type: functional; procedure, shortened: as §2
[28] = system: HCT-15; experiment: Growth percent of human HCT15 cells at 10 uM after 48 hrs by MTT assay; conditions: HCT-15, 48 h
[29] = system: HCT-29; experiment: Growth percent of human HCT29 cells at 10 uM after 48 hrs by MTT assay; conditions: HCT-29, 48 h
[30] = system: HCT-116; experiment: Growth percent of human HCT116 cells at 10 uM after 48 hrs by MTT assay; conditions: HCT-116, 48 h
[31] = system: NCI-H522; experiment: Growth percent of human NCI-H522 cells at 10 uM after 48 hrs by MTT assay; conditions: NCI-H522, 48 h
[32] = Cell viability of human H1299 cells at 1 uM after 48 hrs by MTT assay relative to control; conditions: NCI-H1299, 48 h
[33] = target: Telomerase reverse transcriptase (Homo sapiens, UniProt O14746); experiment: Effect on human TERT expressed in BJ1 cells at 1 uM after 24 hrs by SEAP assay realtive to control; conditions: BJ
Sequence of Telomerase reverse transcriptase (O14746 whole entry): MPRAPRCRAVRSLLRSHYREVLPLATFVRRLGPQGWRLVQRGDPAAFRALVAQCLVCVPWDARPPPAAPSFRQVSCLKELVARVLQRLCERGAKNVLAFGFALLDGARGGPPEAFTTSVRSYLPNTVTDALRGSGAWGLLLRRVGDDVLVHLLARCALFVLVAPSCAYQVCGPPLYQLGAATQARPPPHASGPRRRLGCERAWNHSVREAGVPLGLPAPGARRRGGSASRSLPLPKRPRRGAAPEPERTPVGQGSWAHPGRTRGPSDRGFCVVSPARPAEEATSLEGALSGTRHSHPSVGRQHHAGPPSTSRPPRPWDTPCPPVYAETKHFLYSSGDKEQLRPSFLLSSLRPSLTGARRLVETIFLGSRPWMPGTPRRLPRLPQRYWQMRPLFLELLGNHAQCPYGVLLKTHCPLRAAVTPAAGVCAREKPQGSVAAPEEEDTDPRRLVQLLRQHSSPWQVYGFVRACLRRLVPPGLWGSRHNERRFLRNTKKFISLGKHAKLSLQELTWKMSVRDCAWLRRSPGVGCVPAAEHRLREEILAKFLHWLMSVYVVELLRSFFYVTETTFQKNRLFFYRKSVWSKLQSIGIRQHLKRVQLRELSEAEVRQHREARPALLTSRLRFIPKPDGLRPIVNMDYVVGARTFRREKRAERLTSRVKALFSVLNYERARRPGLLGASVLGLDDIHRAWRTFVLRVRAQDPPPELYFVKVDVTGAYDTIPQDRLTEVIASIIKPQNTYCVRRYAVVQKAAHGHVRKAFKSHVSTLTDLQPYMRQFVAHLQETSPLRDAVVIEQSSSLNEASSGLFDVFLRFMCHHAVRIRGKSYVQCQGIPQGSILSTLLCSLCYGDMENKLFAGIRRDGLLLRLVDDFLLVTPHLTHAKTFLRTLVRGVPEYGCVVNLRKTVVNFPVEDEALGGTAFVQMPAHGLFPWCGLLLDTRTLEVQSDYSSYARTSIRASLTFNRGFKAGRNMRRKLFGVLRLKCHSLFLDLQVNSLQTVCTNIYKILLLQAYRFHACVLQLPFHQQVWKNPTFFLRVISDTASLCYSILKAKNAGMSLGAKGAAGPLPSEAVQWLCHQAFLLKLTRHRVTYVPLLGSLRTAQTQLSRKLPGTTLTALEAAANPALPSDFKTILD

`CCN(CC)CCC(=O)Nc1ccc2c(c1)C(=O)c1cc(NC(=O)CCN(CC)CC)ccc1C2=O` gave a growth, % of control at 10 µM [1] of -31.5%, a growth, % of control at 10 µM [2] of 3.39% and a growth, % of control at 10 µM [3] of 62.8%. The growth, % of control at 10 µM [4] was 62.4%, the growth, % of control at 10 µM [5] was -60.4% and the growth, % of control at 10 µM [6] was 82.8%. It also gave a growth, % of control at 10 µM [7] of 10.2%, a growth, % of control at 10 µM [8] of 37.1% and a growth, % of control at 10 µM [9] of 46.6%. The viability at 100 µM [10] was 1%, the viability at 10 µM [11] was 41% and the viability at 48 h, 100 µM [12] was 36%. For the same molecule, the viability at 48 h, 10 µM [13] was 55%, the growth percent at 10 µM [14] was 3.27% and the growth percent at 10 µM [15] was 60%. The growth percent at 10 µM [16] was 9.7%, the growth percent at 10 µM [17] was 49.9% and the growth, % of control at 10 µM [18] was 21.8%. It also gave a growth percent at 10 µM [19] of 57%, a growth percent at 10 µM [20] of 71.1% and a growth percent at 10 µM [21] of 10.4%. It also gave a growth percent at 10 µM [22] of 24.9%, a growth percent at 10 µM [23] of 33.6% and a growth percent at 10 µM [24] of 4.3%. It also gave a growth percent at 10 µM [25] of 14%, a growth percent at 10 µM [26] of 24.7% and a growth percent at 10 µM [27] of 11.1%. The growth percent at 10 µM [28] was 17.4%, the growth percent at 10 µM [29] was 3.3% and the growth percent at 10 µM [30] was -32.5%. For the same molecule, the growth percent at 10 µM [31] was 28%, the cell viability at 1 µM [32] was 106% and the residual activity [33] was 84%.
